Laboratory results reported in ChEMBL document CHEMBL1138353, “Facile stereospecific synthesis and biological evaluation of (S)- and (R)-2-amino-2-methyl-4-[123I]iodo-3-(E)-butenoic acid for brain tumor imaging with single photon emission computerized tomography” (J Med Chem, 2007).

Legend:
Kidney [1] = test: Biodistribution in 9L cells bearing Fischer 344 rat kidney at 15 to 30 uCi, iv after 30 mins; type: ADME, organism-based; conditions: in vivo, 0.5 h
Method in brief: (§1)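 Male Fischer 344 rats (125–175 g) bearing intracranial 9L gliosarcoma implants; radioiodinated tracer (123I for S, 131I for R) purified in saline, given intravenously. Tissues harvested at 30, 60 or 120 min, radioactivity expressed as %ID/g (thyroid per organ). Groups: S study 5 rats per time; R study 5 at 30 min, 4 at 60 and 120 min.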

Thyroid gland [2] = test: Biodistribution in 9L cells bearing Fischer 344 rat thyroid at 15 to 30 uCi, iv after 60 mins; type: ADME, organism-based; conditions: in vivo, 1 h; method in brief: as §1
Muscle tissue [3] = test: Biodistribution in 9L cells bearing Fischer 344 rat muscle at 15 to 30 uCi, iv after 30 mins; type: ADME, organism-based; conditions: in vivo, 0.5 h; method in brief: as §1
Liver [4] = test: Biodistribution in 9L cells bearing Fischer 344 rat liver at 15 to 30 uCi, iv after 60 mins; type: ADME, organism-based; conditions: in vivo, 1 h; method in brief: as §1
Kidney [5] = test: Biodistribution in 9L cells bearing Fischer 344 rat kidney at 15 to 30 uCi, iv after 120 mins; type: ADME, organism-based; conditions: in vivo, 2 h; method in brief: as §1
Heart [6] = test: Biodistribution in 9L cells bearing Fischer 344 rat heart at 15 to 30 uCi, iv after 60 mins; type: ADME, organism-based; conditions: in vivo, 1 h; method in brief: as §1
Brain [7] = test: Biodistribution in 9L cells bearing Fischer 344 rat brain at 15 to 30 uCi, iv after 120 mins; type: ADME, organism-based; conditions: in vivo, 2 h; method in brief: as §1
Rattus norvegicus [8] = test: Biodistribution in 9L cells bearing Fischer 344 rat tumor at 15 to 30 uCi, iv after 60 mins; type: ADME, organism-based, Neoplasm; conditions: in vivo, 1 h; method in brief: as §1
Thyroid gland [9] = test: Biodistribution in 9L cells bearing Fischer 344 rat thyroid at 15 to 30 uCi, iv after 30 mins; type: ADME, organism-based; conditions: in vivo, 0.5 h; method in brief: as §1
Rattus norvegicus [10] = test: Biodistribution in 9L cells bearing Fischer 344 rat tumor at 15 to 30 uCi, iv after 120 mins; type: ADME, organism-based, Neoplasm; conditions: in vivo, 2 h; method in brief: as §1
Muscle tissue [11] = test: Biodistribution in 9L cells bearing Fischer 344 rat muscle at 15 to 30 uCi, iv after 120 mins; type: ADME, organism-based; conditions: in vivo, 2 h; method in brief: as §1
Nucleic Acid [12] = test: Ratio of drug level in tumor to brain in 9L cells bearing Fischer 344 rat at 15 to 30 uCi, iv after 30 mins; type: ADME, organism-based; conditions: in vivo, 0.5 h
Method in brief: (§2)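 Intracranial 9L gliosarcoma in male Fischer 344 rats (125–175 g). The 123I-labelled (S) or 131I-labelled (R) tracer was given iv in saline. Tumor and normal brain %ID/g were measured at 30, 60 or 120 min, and the ratio was taken from these. Groups were 5 per time for S, and 5/4/4 for R.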

Lung [13] = test: Biodistribution in 9L cells bearing Fischer 344 rat lung at 15 to 30 uCi, iv after 30 mins; type: ADME, organism-based; conditions: in vivo, 0.5 h; method in brief: as §1
Bone [14] = test: Biodistribution in 9L cells bearing Fischer 344 rat bone at 15 to 30 uCi, iv after 60 mins; type: ADME, organism-based, Bone element; conditions: in vivo, 1 h; method in brief: as §1
Thyroid gland [15] = test: Biodistribution in 9L cells bearing Fischer 344 rat thyroid at 15 to 30 uCi, iv after 120 mins; type: ADME, organism-based; conditions: in vivo, 2 h; method in brief: as §1
Kidney [16] = test: Biodistribution in 9L cells bearing Fischer 344 rat kidney at 15 to 30 uCi, iv after 60 mins; type: ADME, organism-based; conditions: in vivo, 1 h; method in brief: as §1
9L [17] = test: Drug uptake per 10^6 cells in rat 9L cells after 30 mins; type: ADME, cell-based; conditions: 0.5 h
Method in brief: (§3)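 Cultured rat 9L gliosarcoma cells incubated 30 min with 131I-labelled tracer, with or without A-type inhibitor N-MeAIB or L-type inhibitor BCH. Uptake expressed as percent of initial dose per 1 × 10^6 cells, normalized for dose and cell number. Inhibition compared to control by one-way ANOVA; SD shown.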

Blood [18] = test: Biodistribution in 9L cells bearing Fischer 344 rat blood at 15 to 30 uCi, iv after 60 mins; type: ADME, organism-based; conditions: in vivo, 1 h; method in brief: as §1
Spleen [19] = test: Biodistribution in 9L cells bearing Fischer 344 rat spleen at 15 to 30 uCi, iv after 60 mins; type: ADME, organism-based; conditions: in vivo, 1 h; method in brief: as §1
Lung [20] = test: Biodistribution in 9L cells bearing Fischer 344 rat lung at 15 to 30 uCi, iv after 60 mins; type: ADME, organism-based; conditions: in vivo, 1 h; method in brief: as §1
Brain [21] = test: Biodistribution in 9L cells bearing Fischer 344 rat brain at 15 to 30 uCi, iv after 30 mins; type: ADME, organism-based; conditions: in vivo, 0.5 h; method in brief: as §1
Bone [22] = test: Biodistribution in 9L cells bearing Fischer 344 rat bone at 15 to 30 uCi, iv after 30 mins; type: ADME, organism-based, Bone element; conditions: in vivo, 0.5 h; method in brief: as §1
Blood [23] = test: Biodistribution in 9L cells bearing Fischer 344 rat blood at 15 to 30 uCi, iv after 120 mins; type: ADME, organism-based; conditions: in vivo, 2 h; method in brief: as §1
Nucleic Acid [24] = test: Ratio of drug level in tumor to brain in 9L cells bearing Fischer 344 rat at 15 to 30 uCi, iv after 120 mins; type: ADME, organism-based; conditions: in vivo, 2 h; method in brief: as §2
Lung [25] = test: Biodistribution in 9L cells bearing Fischer 344 rat lung at 15 to 30 uCi, iv after 120 mins; type: ADME, organism-based; conditions: in vivo, 2 h; method in brief: as §1
Nucleic Acid [26] = test: Ratio of drug level in tumor to brain in 9L cells bearing Fischer 344 rat at 15 to 30 uCi, iv after 60 mins; type: ADME, organism-based; conditions: in vivo, 1 h; method in brief: as §2
Testes [27] = test: Biodistribution in 9L cells bearing Fischer 344 rat testes at 15 to 30 uCi, iv after 30 mins; type: ADME, organism-based, Testis; conditions: in vivo, 0.5 h; method in brief: as §1
Pancreas [28] = test: Biodistribution in 9L cells bearing Fischer 344 rat pancreas at 15 to 30 uCi, iv after 120 mins; type: ADME, organism-based; conditions: in vivo, 2 h; method in brief: as §1
Pancreas [29] = test: Biodistribution in 9L cells bearing Fischer 344 rat pancreas at 15 to 30 uCi, iv after 30 mins; type: ADME, organism-based; conditions: in vivo, 0.5 h; method in brief: as §1
Blood [30] = test: Biodistribution in 9L cells bearing Fischer 344 rat blood at 15 to 30 uCi, iv after 30 mins; type: ADME, organism-based; conditions: in vivo, 0.5 h; method in brief: as §1
9L [31] = test: Drug uptake per 10^6 cells in rat 9L cells after 30 mins assessed as uptake inhibition in presence of 2-aminobicyclo[2.2.1]-heptane-2-carboxylic acid relative to control; type: ADME, cell-based; parameters: scale not given: the % may be the effect or the level left; conditions: 0.5 h; method in brief: as §3
Spleen [32] = test: Biodistribution in 9L cells bearing Fischer 344 rat spleen at 15 to 30 uCi, iv after 30 mins; type: ADME, organism-based; conditions: in vivo, 0.5 h; method in brief: as §1
Pancreas [33] = test: Biodistribution in 9L cells bearing Fischer 344 rat pancreas at 15 to 30 uCi, iv after 60 mins; type: ADME, organism-based; conditions: in vivo, 1 h; method in brief: as §1
Spleen [34] = test: Biodistribution in 9L cells bearing Fischer 344 rat spleen at 15 to 30 uCi, iv after 120 mins; type: ADME, organism-based; conditions: in vivo, 2 h; method in brief: as §1
Testes [35] = test: Biodistribution in 9L cells bearing Fischer 344 rat testes at 15 to 30 uCi, iv after 120 mins; type: ADME, organism-based, Testis; conditions: in vivo, 2 h; method in brief: as §1
Heart [36] = test: Biodistribution in 9L cells bearing Fischer 344 rat heart at 15 to 30 uCi, iv after 120 mins; type: ADME, organism-based; conditions: in vivo, 2 h; method in brief: as §1
Muscle tissue [37] = test: Biodistribution in 9L cells bearing Fischer 344 rat muscle at 15 to 30 uCi, iv after 60 mins; type: ADME, organism-based; conditions: in vivo, 1 h; method in brief: as §1
Bone [38] = test: Biodistribution in 9L cells bearing Fischer 344 rat bone at 15 to 30 uCi, iv after 120 mins; type: ADME, organism-based, Bone element; conditions: in vivo, 2 h; method in brief: as §1
Brain [39] = test: Biodistribution in 9L cells bearing Fischer 344 rat brain at 15 to 30 uCi, iv after 60 mins; type: ADME, organism-based; conditions: in vivo, 1 h; method in brief: as §1
Liver [40] = test: Biodistribution in 9L cells bearing Fischer 344 rat liver at 15 to 30 uCi, iv after 120 mins; type: ADME, organism-based; conditions: in vivo, 2 h; method in brief: as §1
Heart [41] = test: Biodistribution in 9L cells bearing Fischer 344 rat heart at 15 to 30 uCi, iv after 30 mins; type: ADME, organism-based; conditions: in vivo, 0.5 h; method in brief: as §1
Testes [42] = test: Biodistribution in 9L cells bearing Fischer 344 rat testes at 15 to 30 uCi, iv after 60 mins; type: ADME, organism-based, Testis; conditions: in vivo, 1 h; method in brief: as §1
Rattus norvegicus [43] = test: Biodistribution in 9L cells bearing Fischer 344 rat tumor at 15 to 30 uCi, iv after 30 mins; type: ADME, organism-based, Neoplasm; conditions: in vivo, 0.5 h; method in brief: as §1
Liver [44] = test: Biodistribution in 9L cells bearing Fischer 344 rat liver at 15 to 30 uCi, iv after 30 mins; type: ADME, organism-based; conditions: in vivo, 0.5 h; method in brief: as §1

Compound: C[C@@](N)(/C=C/[131I])C(=O)O
- Drug uptake (Kidney [1]): 2.91 % ID/g
- Drug uptake (Thyroid gland [2]): 0.25 %ID/organ
- Drug uptake (Muscle tissue [3]): 0.26 % ID/g
- Drug uptake (Liver [4]): 0.6 % ID/g
- Drug uptake (Kidney [5]): 1.76 % ID/g
- Drug uptake (Heart [6]): 0.43 % ID/g
- Drug uptake (Brain [7]): 0.051 % ID/g
- Drug uptake (Rattus norvegicus [8]): 0.51 % ID/g
- Drug uptake (Thyroid gland [9]): 0.08 %ID/organ
- Drug uptake (Rattus norvegicus [10]): 0.39 % ID/g
- Drug uptake (Muscle tissue [11]): 0.26 % ID/g
- Ratio (Nucleic Acid [12]): 10
- Drug uptake (Lung [13]): 0.27 % ID/g
- Drug uptake (Bone [14]): 0.34 % ID/g
- Drug uptake (Thyroid gland [15]): 0.36 %ID/organ
- Drug uptake (Kidney [16]): 3.43 % ID/g
- Drug uptake (9L [17]): 0.07 %ID
- Drug uptake (Blood [18]): 0.69 % ID/g
- Drug uptake (Spleen [19]): 0.5 % ID/g
- Drug uptake (Lung [20]): 0.65 % ID/g
- Drug uptake (Brain [21]): 0.018 % ID/g
- Drug uptake (Bone [22]): 0.13 % ID/g
- Drug uptake (Blood [23]): 0.56 % ID/g
- Ratio (Nucleic Acid [24]): 7.6
- Drug uptake (Lung [25]): 0.45 % ID/g
- Ratio (Nucleic Acid [26]): 7.7
- Drug uptake (Testes [27]): 0.09 % ID/g
- Drug uptake (Pancreas [28]): 0.78 % ID/g
- Drug uptake (Pancreas [29]): 1.21 % ID/g
- Drug uptake (Blood [30]): 0.22 % ID/g
- Activity (9L [31]): 57%
- Drug uptake (Spleen [32]): 0.3 % ID/g
- Drug uptake (Pancreas [33]): 1.86 % ID/g
- Drug uptake (Spleen [34]): 0.31 % ID/g
- Drug uptake (Testes [35]): 0.23 % ID/g
- Drug uptake (Heart [36]): 0.34 % ID/g
- Drug uptake (Muscle tissue [37]): 0.4 % ID/g
- Drug uptake (Bone [38]): 0.26 % ID/g
- Drug uptake (Brain [39]): 0.066 % ID/g
- Drug uptake (Liver [40]): 0.37 % ID/g
- Drug uptake (Heart [41]): 0.19 % ID/g
- Drug uptake (Testes [42]): 0.26 % ID/g
- Drug uptake (Rattus norvegicus [43]): 0.19 % ID/g
- Drug uptake (Liver [44]): 0.31 % ID/g
